Results: PMC5515376 (Nature, 2016)
Entries after “also recorded” stand apart in the source; their conditions may differ. Where two headings read alike, the source gives them in different places. Marks after values point to notes of the source that are not given here.

Assays:
P. falciparum Dd2 [1] = assay: In vitro P. falciparum blood-stage growth inhibition assay; format: cell-based, Plasmodium falciparum
[2] = tested on: P. falciparum 3D7 stage IV–V gametocytes; assay: In vitro transmission-blocking assay; format: cell-based, Plasmodium falciparum; conditions: P. falciparum (3D7), Gametocyte (IV-V)
How it was run: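 3D7 cultures were treated 3 days with 50 mM N-acetyl-D-glucosamine to remove asexual parasites. Stage IV–V gametocytes were then isolated on a discontinuous Percoll gradient. Gametocytes (1.0 × 10^5 per well) were incubated with compound for 72 h. Viability was measured by CellTiter-Glo luminescence.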

[3] = tested on: P. falciparum (NF54) stage V gametocytes; assay: P. falciparum standard membrane feeding assay; format: cell-based, Plasmodium falciparum
[4] = tested on: P. berghei (ANKA) liver stage; assay: In vitro P. berghei liver-stage assay; format: cell-based, Plasmodium berghei; conditions: P. berghei (ANKA), Liver stage
How it was run: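 HepG2 cells (~17,500 per well, in duplicate) were cultured 18–24 h, then the medium was exchanged and compound added. After 1 h, 4,000 P. berghei ANKA GFP–luc sporozoites per well were added, freshly dissected from A. stephensi mosquitoes. Plates were spun 10 min at 1,000 r.p.m. and incubated 48 h at 37 °C. Parasite load was read by Bright-Glo luminescence.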

[5] = Plasma protein binding assay; format: in vitro ADME
How it was run: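 Binding was measured by equilibrium dialysis in a RED device. Compound at 5 µM, in duplicate, was placed in mouse plasma (0.95% acetonitrile, 0.05% DMSO) against PBS pH 7.4. Incubation was 5 h at 37 °C with 350 r.p.m. orbital shaking. Both sides were analysed by UPLC–MS with single-ion detection.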

[6] = Metabolic stability assay, mouse liver microsomes; format: in vitro ADME
How it was run: (§1)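 Liver microsomes (0.2 mg ml−1) were incubated with compound (0.5 and 5 µM) plus NADPH for 0, 10 and 90 min. Human microsomes or mouse CD-1 microsomes were used, as named in each line. Compound depletion was measured by LC–MS/MS and used to estimate Km, Vmax and half-life.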

[7] = Metabolic stability assay, human liver microsomes; format: in vitro ADME
How it was run: as §1

HepG2 cell line = assay: Mammalian cell cytotoxicity assay; format: cell-based, human; conditions: read-out: HepG2 CC50; 72 h
How it was run: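 HepG2, A549 or HEK293 cells were grown in DMEM with 10% FBS and 1% antibiotic–antimycotic and tested mycoplasma-free. Cells (1 × 10^6) were seeded one day before treatment. They were exposed to ascending compound doses for 72 h, and viability was read by CellTiter-Glo.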

hERG channel = hERG channel (Homo sapiens, UniProt Q12809); assay: hERG channel inhibition assay; format: cell-based; conditions: read-out: hERG IC50; IKr
How it was run: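 hERG current was measured in hERG-expressing cell lines by automated patch clamp (QPatch-HTX).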

[8] = Mouse pharmacokinetics assay; format: in vivo; conditions: CD-1 mice
How it was run: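 Female CD-1 mice received single intravenous and oral doses. Parameters were estimated by non-compartmental analysis.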

[9] = Pharmacokinetics in P. falciparum 3D7^HLH/BRD-infected NSG mice; format: in vivo, mouse; conditions: for AUC: huRBC NSG mice; for AUC0-inf / Cmax / MRT0-inf / Tmax / AUC0-t: infected NSG mice; for AUC0-t: t = 24 h
[10] = tested on: P. falciparum 3D7^HLH/BRD blood-stage parasites; assay: In vivo P. falciparum blood-stage assay; design: species or system Plasmodium falciparum; conditions: huRBC NSG mice
[11] = tested on: P. berghei (ANKA GFP-luc) sporozoites; assay: In vivo P. berghei causal prophylaxis assay; design: species or system Plasmodium berghei; conditions: CD-1 mice
[12] = tested on: P. falciparum (NF54HT-GFP-luc) sporozoites; assay: In vivo P. falciparum liver-stage assay; design: species or system Plasmodium falciparum
[13] = tested on: P. berghei (ANKA GFP-luc); assay: In vivo P. berghei transmission-stage assay; design: species or system Plasmodium berghei; conditions: for Compound remaining in the circulation (plasma concentration): P. berghei-infected CD-1 mice
[14] = tested on: P. falciparum 3D7^HLH/BRD; assay: In vivo P. falciparum transmission-stage assay; design: species or system Plasmodium falciparum; conditions: huRBC NSG mice; single oral 12.5 mg kg^−1; 7 days after treatment
[15] = tested on: Salmonella typhimurium strains TA100, TA1535, TA98, TA1537 and Escherichia coli strain WP2uvrA; assay: Ames test; conditions: in the presence or absence of S9 mix
P. falciparum Dd2 [16] = format: cell-based, Plasmodium falciparum; conditions: Dd2 cultures, inocula 10^5 to 10^9, 20 nM (EC90), 60 days
[17] = tested on: major human cytochrome P450 (CYP) isoforms
[18] = IV (2.5) mg/kg, separate assay over 72 h

hERG channel, sequence (Q12809 whole entry): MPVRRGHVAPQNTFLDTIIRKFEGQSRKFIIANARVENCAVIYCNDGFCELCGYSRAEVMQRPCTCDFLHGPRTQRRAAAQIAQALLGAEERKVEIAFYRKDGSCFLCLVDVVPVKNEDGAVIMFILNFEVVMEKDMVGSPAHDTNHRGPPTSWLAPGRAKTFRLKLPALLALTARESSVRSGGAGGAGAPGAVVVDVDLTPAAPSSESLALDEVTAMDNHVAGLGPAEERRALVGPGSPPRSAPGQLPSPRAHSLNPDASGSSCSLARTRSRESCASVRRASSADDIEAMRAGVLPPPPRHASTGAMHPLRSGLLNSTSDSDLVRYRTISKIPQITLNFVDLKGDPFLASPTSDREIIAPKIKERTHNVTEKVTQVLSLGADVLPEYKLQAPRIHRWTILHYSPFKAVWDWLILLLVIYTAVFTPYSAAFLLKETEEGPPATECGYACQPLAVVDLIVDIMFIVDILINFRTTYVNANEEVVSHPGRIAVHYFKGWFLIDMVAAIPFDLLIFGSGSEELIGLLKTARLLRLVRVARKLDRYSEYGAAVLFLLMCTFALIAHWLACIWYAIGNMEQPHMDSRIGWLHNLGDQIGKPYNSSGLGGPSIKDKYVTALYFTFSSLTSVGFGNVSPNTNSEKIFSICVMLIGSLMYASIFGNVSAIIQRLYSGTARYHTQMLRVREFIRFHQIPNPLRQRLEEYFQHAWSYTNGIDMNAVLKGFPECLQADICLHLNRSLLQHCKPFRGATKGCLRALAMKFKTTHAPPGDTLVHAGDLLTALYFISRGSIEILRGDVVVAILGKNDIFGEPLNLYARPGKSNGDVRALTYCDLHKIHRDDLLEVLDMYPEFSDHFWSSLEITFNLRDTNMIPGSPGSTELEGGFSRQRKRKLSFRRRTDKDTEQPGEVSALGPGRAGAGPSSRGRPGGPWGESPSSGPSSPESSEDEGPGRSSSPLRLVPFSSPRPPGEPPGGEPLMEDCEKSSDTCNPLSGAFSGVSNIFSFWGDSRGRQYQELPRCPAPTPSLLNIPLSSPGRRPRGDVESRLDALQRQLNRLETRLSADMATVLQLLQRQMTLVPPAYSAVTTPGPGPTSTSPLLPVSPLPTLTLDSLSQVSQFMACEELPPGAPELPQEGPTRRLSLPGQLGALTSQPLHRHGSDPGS

`COc1ccc(NC(=O)N2CCCCN3[C@H](CN(C)C)[C@H](c4ccc(C#Cc5ccccc5)cc4)[C@@H]3C2)cc1` [BRD7929] gave an EC50 (P. falciparum Dd2 [1]; read-out: Pf, Dd2 EC50, blood stage) of 0.009 µM, an EC50 (P. falciparum Dd2 [1]; read-out: PfDd2 EC50, asexual blood-stage parasites (Dd2), SAR table) of 0.009 µM and an EC90 (P. falciparum Dd2 [1]; strain Dd2) of 0.02 µM. The EC50 [2] was 0.16 µM, the EC50 ([3]; read-out: EC50, standard membrane-feeding assay, direct (D), single drug concentration (10 µM) immediately before blood feeding) was < 10 µM and the EC50 ([3]; read-out: EC50, standard membrane-feeding assay, indirect (ID), parasites treated 24 h before mosquito feeding) was 0.27 µM. For the same molecule, the EC50 [4] was 0.162 µM, the “Mouse Plasma protein binding” value [5] was 99.9% and the “Mouse Clint” value [6] was 21 µL/min/mg. For the same molecule, the “Human Clint” value [7] was 31 µL/min/mg, the CC50 (HepG2 cell line) was 9 µM and the IC50 (hERG channel) was 2.1 µM. For the same molecule, the “AUC (estimated)” value ([8]; 25 mg kg^−1 single-dose cure, estimated from pharmacokinetic studies) was 27.5 µM·h, the CL ([8]; IV (2.5) mg/kg) was 9.9 mL/min/kg and the MRT0-inf ([8]; IV (2.5) mg/kg) was 40.5 h. The Vss ([8]; IV (2.5) mg/kg) was 24 L/kg, the AUC0-inf [8, 18] was 11.2 µM·h and the CL [8, 18] was 7.1 mL/min/kg. For the same molecule, the MRT0-inf [8, 18] was 45 h, the T1/2 [8, 18] was 32 h and the Vss [8, 18] was 19 L/kg. The AUC0-t ([8]; IV (2.5) mg/kg, separate assay, t = 72 h) was 9 ^# µM*hr, the AUC0-t ([8]; IV (2.5) mg/kg, t = 24 h) was 3.5 ^¶ µM*hr and the Cmax ([8]; PO (10) mg/kg) was 540 nM. The Tmax ([8]; PO (10) mg/kg) was 8 h, the F ([8]; PO (10) mg/kg, based on initial intravenous study at 24 h) was 79.5 ^§ % and the AUC0-t ([8]; PO (10) mg/kg, t = 24 h) was 11 ^¶ µM*hr. It also gave an AUC ([9]; 6.25 mg kg^−1 single oral dose) of 15.7 µM·h, an AUC ([9]; 12.5 mg kg^−1 single oral dose (single-dose cure)) of 31.4 µM·h and an AUC ([9]; 25 mg kg^−1 single oral dose) of 62.8 µM·h. It also gave an AUC ([9]; 50 mg kg^−1 single oral dose) of 125.6 µM·h, an AUC0-inf ([9]; PO (3) mg/kg) of 7.2 µM·h and a Cmax ([9]; PO (3) mg/kg) of 210 nM. For the same molecule, the MRT0-inf ([9]; PO (3) mg/kg) was 35.4 h, the Tmax ([9]; PO (3) mg/kg) was 12 h and the AUC0-t ([9]; PO (3) mg/kg) was 6.4 ^¶ µM*hr. For the same molecule, the AUC0-inf ([9]; PO (9) mg/kg) was 22.6 µM·h, the Cmax ([9]; PO (9) mg/kg) was 600 nM and the MRT0-inf ([9]; PO (9) mg/kg) was 37.8 h. For the same molecule, the Tmax ([9]; PO (9) mg/kg) was 12 h, the AUC0-t ([9]; PO (9) mg/kg) was 19.7 ^¶ µM*hr and the “Lowest single oral dose with no recrudescence” value ([10]; P. falciparum 3D7^HLH/BRD) was 12.5 mg/kg. For the same molecule, the “Rate of the loss of bioluminescence” value ([10]; single dose 6.25 mg kg^−1) was “slower”, the “Change in parasite-associated bioluminescence” value ([10]; single dose 25 mg kg^−1 and 50 mg kg^−1) was “rapid decrease” and the “Mice developing blood-stage parasitaemia within a 30-day period” value ([11]; single dose of 5 or 25 mg kg^−1) was “none”. The “Lowest single oral dose with no recrudescence” value ([11]; P. berghei liver-stage model) was 5 mg/kg, the “Ct value, P. falciparum UCE qRT-PCR” value ([12]; blood 7 days after inoculation, 40 amplification cycles) was 40 and the “Blood-stage marker (P. falciparum UCE transcript) by qRT-PCR” value ([12]; blood 7 days after inoculation, single 10 mg kg^−1 oral dose) was “no amplification of the marker was detected; also recorded: not detected”. The Liver-stage-associated bioluminescence signal ([12]; huHep FRG knockout mice, single 10 mg kg^−1 oral dose 1 day after inoculation) was “No increase in bioluminescence intensity level; also recorded: no increase in bioluminescence signals”, the “Oocysts in mosquito midguts” value ([13]; CD-1 mice, single oral 5 or 20 mg kg^−1, 2 days before mosquito feeding) was “No oocysts were detected” and the “Compound remaining in the circulation (plasma concentration)” value (from here on “Compound remaining in the circulation”) ([13]; oral 25 mg kg^−1, 1 day after treatment) was 896.5 ng/mL. For the same molecule, the “Compound remaining in the circulation” value ([13]; oral 25 mg kg^−1, 4 days after treatment) was 170.5 ng/mL, the “Compound remaining in the circulation” value ([13]; oral 25 mg kg^−1, 10 days after treatment) was 8.6 ng/mL and the Transmission ([13]; oral 1.25 mg kg^−1 and 0.31 mg kg^−1, 2 days before feeding mosquitoes) was “reduced transmission activity”. The Transmission ([13]; oral 5 mg kg^−1, 2 days before feeding mosquitoes) was “complete blocking of transmission”, the “Oocysts in mosquito midguts” value ([13]; oral 25 mg kg^−1, blood feeding 1, 4 or 10 days after treatment) was “No oocysts were found” and the “Transcription of asexual marker SBP1 (qRT-PCR)” value [14] was “decreased to undetectable levels”. For the same molecule, the “Transcription of mature gametocyte marker Pfs25 (qRT-PCR)” value [14] was “decreased to undetectable levels”, the “Mutagenicity (Ames test)” value [15] was “non-mutagenic” and the “Recrudescence / resistance under constant drug pressure” value (P. falciparum Dd2 [16]) was “No recrudescence”. For the same molecule, the “Inhibition of major human CYP isoforms” value [17] was “no inhibition”.
